Screens from PubChem BioAssay.
IMP-1 inh-1 = inhibitors of Pseudomonas aeruginosa IMP-1 metallo-beta-lactamase | purified IMP-1, nitrocefin hydrolysis, epi-absorbance fluorescence | inhibition, % at 5.6 µM | actives 0.45% (n = 290,000) | AID 1556;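 active = inhibition above the mean plus 3 SD of all compounds in the same screening run, cut at about 4.5% in these data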
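System: purified IMP-1; amount: IMP-1 0.2 nM before substrate addition; compound: single dose, 5.6 µM; times: 25 °C, 15 min preincubation, 25 min reaction; signal: Epi-absorbance via hydrolysed-nitrocefin quenching of white-plate fluorescence, 480/530 nm, EDTA stop; benchmarks: DMSO with and without IMP-1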
VIM-2 inhibitor = inhibitors of Pseudomonas aeruginosa VIM-2 metallo-beta-lactamase; purified VIM-2, nitrocefin hydrolysis, epi-absorbance fluorescence; actives 0.89% (n = 290,000); AID 1527; inhibition, % at 5.6 µM;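 active = inhibition above the mean of all tested compounds plus 3 SD, cutoff set per screening run, cut at about 7.5% in these data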;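 note: red hydrolysis product quenches plate fluorescence so inhibitors raise well fluorescence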
NS3 helicase inh = HCV NS3 helicase inhibition. NS3 helicase DNA unwinding, Cy5 molecular beacon fluorescence. inhibition, % at 10.9 µM. actives 0.56% (n = 290,000);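 active = inhibition above the mean of all tested compounds plus 3 SD, set per campaign, cut at about 35% in these data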
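Measured by: Cy5 fluorescence, 0 and 60 min reads / Assay system: NS3 helicase fragment of HCV / Control set: low DMSO, high thioflavine S at 110 µM / Times: 1 h reaction at 25 °C, ATP-initiated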
FID counter = displaces DNA intercalator in HCV helicase counter-screen. actives 0.17% (n = 290,000). DNA fluorescent intercalator displacement, fluorescence. inhibition, % at 7.9 µM. AID 1845; in the data active = inhibition above about 37%;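 note: higher means more ethidium bromide displaced from hairpin DNA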
IMP-1 inh-2 = blocks IMP-1 metallo-beta-lactamase in VIM-2 selectivity screen; shares compounds with VIM-2 inhibitor; purified IMP-1, nitrocefin hydrolysis, epi-absorbance fluorescence; inhibition, % at 5.6 µM; 1,300 tested, under 10 active; AID 1856; call rule not given here
VIM-2 FRET inh = counter-screen for VIM-2 inhibitors: epi-absorbance artifacts via FRET; shares compounds with VIM-2 inhibitor; purified VIM-2, CCF2 FRET substrate hydrolysis; inhibition, % at 5.6 µM; actives 23% (n = 1,300); AID 1857;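 active = inhibition above the mean of all tested compounds plus 3 SD, cut at about 19% in these data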
TEM-1 inh = blocks E. coli TEM-1 beta-lactamase in VIM-2 selectivity screen | shares compounds with VIM-2 inhibitor | Purified TEM-1, nitrocefin hydrolysis, epi-absorbance fluorescence | inhibition, % at 5.6 µM | actives 3% (n = 1,300);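 active = inhibition above that campaign's mean inhibition plus 3 SD, cut at about 0.46% in these data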
Target sequence (P62593 whole entry, looked up): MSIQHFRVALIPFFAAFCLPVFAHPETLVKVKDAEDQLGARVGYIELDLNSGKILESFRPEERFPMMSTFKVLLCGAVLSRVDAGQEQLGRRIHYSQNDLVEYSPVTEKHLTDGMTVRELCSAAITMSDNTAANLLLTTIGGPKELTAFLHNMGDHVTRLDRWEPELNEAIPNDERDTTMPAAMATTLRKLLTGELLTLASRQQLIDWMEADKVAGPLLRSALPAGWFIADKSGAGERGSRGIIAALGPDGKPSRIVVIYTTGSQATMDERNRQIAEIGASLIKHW
VIM-2 confirm 2 = confirmation of P. aeruginosa VIM-2 metallo-beta-lactamase inhibitors. AID 2187. shares compounds with VIM-2 inhibitor. inhibition, % at 5.6 µM. actives 96% (n = 1,300). purified VIM-2, nitrocefin hydrolysis, epi-absorbance;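 active = inhibition of the VIM-2 beta-lactamase enzyme above about 11% from the earlier first-round screen, limit read from the data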
A number is an active result; - = inactive; . = no result shown. The list is not random: actives were taken first. Their share in the collection is about 1.9%.

SMILES	IMP-1 inh-1	VIM-2 inhibitor	NS3 helicase inh	FID counter	IMP-1 inh-2	VIM-2 FRET inh	TEM-1 inh	VIM-2 confirm 2
COc1cc(-c2nc3ccc(N4CCN(C)CC4)cc3[nH]2)cc(OC)c1OC	-	12.6	-	-	-	-	-	25.9
COc1ccccc1CCC(=O)Nc1ccc2c(c1)CN(Cc1ccc(C)o1)CC2	-	-	-	-	.	.	.	.
Cc1cc(Nc2ccc(C)c(Br)c2)n2nc(C)nc2n1	-	13.8	-	-	-	-	-	27.6
Cc1ccc2c(CNCc3ccccc3)cc(=O)oc2c1	-	-	-	-	.	.	.	.
Cc1ccc(-c2nn3cnnc3c3ccccc23)cc1	-	17	-	-	-	-	-	27
CCOC(=O)CC1COCCN1C(=O)c1ccc2oc(Cc3ccccc3)nc2c1 (configuration not stated)	-	-	-	-	.	.	.	.
CSc1nc2sc3c(c2c(=S)[nH]1)CC(C)(C)OC3	-	14.7	-	-	-	20.8	-	19.4
COc1ccc(C(C(=O)NC(C)(C)C)N(C(=O)CCC(=O)Nc2cc(C)on2)c2ccccc2F)cc1 (configuration not stated)	-	-	-	-	.	.	.	.
CCc1nc2cc(C)nn2c2nc3ccccc3n12	-	16	-	-	-	-	-	26
CCN1CCN(c2cc3c(nn2)Oc2ccccc2N3C)CC1	-	13	-	-	-	-	-	25
O=C(COc1ccc(Cl)cc1)NCc1nnc2c3ccccc3c(-c3ccccc3)nn12	-	-	-	-	.	.	.	.
COc1ccc2[nH]c(C(=O)O)c(CCN3C(=O)c4cccc([N+](=O)[O-])c4C3=O)c2c1	-	14	-	-	-	79	-	65
CC1=CC(=O)C(C(C)C)=C/C1=C(\c1cc(C(C)C)c(OP(=O)(O)O)cc1C)c1ccccc1C(=O)O	-	18	-	-	-	32	-	25
CCOC(=O)c1ccccc1NC(=O)COC(=O)CCNS(=O)(=O)c1ccccc1	-	-	-	-	.	.	.	.
Cc1ccc(C(=O)Nc2ccc(N3CCN(S(C)(=O)=O)CC3)cc2)cc1C	-	-	-	-	.	.	.	.
Cn1cc(Cl)c(-c2n[nH]c(=S)n2C2CCCCC2)n1	-	42.3	-	-	-	60.2	-	42.8
Cc1ccc(S(=O)(=O)N2CCCCC2)cc1C(=O)NCC1CCCO1 (configuration not stated)	-	-	-	-	.	.	.	.
O=c1c2[nH]c3ccccc3c2ncn1CCCn1ccnc1	-	-	-	-	.	.	.	.
O=C(CSc1nnc(NC(=O)c2c(F)cccc2F)s1)NCc1ccccc1	-	33	-	-	-	56	-	38
COc1cc(Oc2nc(C(F)(F)F)nc3ccccc23)ccc1C=O	-	14	-	-	-	-	-	24
CSC[C@H](NC(=O)COc1cc2c(c3oc(=O)c(C)c(C)c13)CCC(C)(C)O2)C(=O)O	-	28	-	-	-	48	-	34
COc1ccccc1-n1cnnc1SC(C)C(=O)Nc1cccc([N+](=O)[O-])c1 (configuration not stated)	-	-	-	-	.	.	.	.
CCc1cc(=O)oc2cc(C)cc(OC(C)C(=O)NCCCn3ccnc3)c12 (configuration not stated)	-	36.5	-	-	-	-	-	49.2
Oc1ccc(CCNc2c3ccccc3nc3ccccc23)cc1O	-	17	-	39	-	-	-	21
CCN1/C(=C/c2ccc3cc(C)ccc3[n+]2CC)Sc2cc(C)ccc21	-	-	-	-	.	.	.	.
SMILES	IMP-1 inh-1	VIM-2 inhibitor	NS3 helicase inh	FID counter	IMP-1 inh-2	VIM-2 FRET inh	TEM-1 inh	VIM-2 confirm 2
CCN(CC)CCNC(=O)c1cc2c(-c3cccc(OC)c3)nn(C)c2s1	-	14	-	-	-	-	-	23
Cc1ccc(N2C(=O)/C(=C\c3ccc(C(C)C)cc3)N=C2SC2CCOC2=O)cc1 (configuration not stated)	-	-	-	-	.	.	.	.
CCN1CCN(C(=O)CSc2cc(=O)n(C)c3ccccc23)CC1	-	37	-	-	-	-	-	56
O=C(CN(CC1CCCO1)C(=O)CNS(=O)(=O)c1ccc(F)cc1)NCc1ccc(F)cc1 (configuration not stated)	-	-	-	-	.	.	.	.
O=C(CN1C(=O)C2CCCCC2C1=O)Nc1nc(-c2ccccn2)cs1 (configuration not stated)	-	-	-	-	.	.	.	.
C=C(C)Cc1c(C)c(C#N)c2nc3ccccc3n2c1NCCCN(C)C	-	29	-	-	-	-	-	45
Cc1ccccc1C(=O)c1cccn1CC(=O)O	-	38	-	-	-	57	1.3	43
Cc1c(C)c2c(OCC(=O)N[C@@H](Cc3ccccc3)C(=O)O)cc3c(c2oc1=O)CCC(C)(C)O3	-	40	-	-	-	68	-	46
CC1(C)CC(NC(=O)COc2ccc3c4c(c(=O)oc3c2)CCCC4)CC(C)(C)N1	-	20	-	-	-	-	-	26
CC(=O)c1ccc2c(c1)c(C#N)c1ccccc1[n+]2[O-]	-	24	-	-	-	-	2.7	28
O=C(O)C/C(=C\c1cc(Cl)c2c(c1)OCO2)c1nc2ccccc2s1	-	14	-	-	-	40	-	23
CCCCn1c(-c2cccnc2)n[nH]c1=S	-	20.4	-	-	-	32.5	-	21.7
Cc1ccc(N2CC(C)Cn3c2nc2c3c(=O)[nH]c(=O)n2C)cc1 (configuration not stated)	-	-	-	-	.	.	.	.
COC(=O)c1c(NC(=O)c2cccc(N3C(=O)CCC3=O)c2)sc2c1CCN(C(C)=O)C2	-	24	-	-	-	-	-	39
O=C(NCC1CCCO1)c1ccc(CNS(=O)(=O)c2cccc(Cl)c2)cc1 (configuration not stated)	-	-	-	-	.	.	.	.
CCCc1cc(NCc2ccccn2)n2c(nc3ccccc32)c1C#N	-	-	-	-	.	.	.	.
CN1CCN(c2ccc(NC(=O)c3cccc(OCc4ccccc4)c3)cc2)CC1	-	12	-	-	-	-	-	28
O=C(NCCc1ccccc1)C(=O)NCC1OCCN1S(=O)(=O)c1ccc2c(c1)OCCO2 (configuration not stated)	-	-	-	-	.	.	.	.
O=C(NCCN1CCN(c2ccccc2)CC1)c1cccn2c(=O)c3ccccc3nc12	-	-	-	-	.	.	.	.
c1ccc(CNc2c3ccccc3nc3ccccc23)cc1	-	22	-	-	-	-	-	32
S=c1[nH]nc(-c2ccc3ccccc3n2)n1-c1ccccc1	-	-	-	-	.	.	.	.
CCOC(=O)N1CCN(S(=O)(=O)N2CCCC(C(=O)NCCc3ccc(OC)c(OC)c3)C2)CC1 (configuration not stated)	-	-	-	-	.	.	.	.
Cc1ccc(-c2nn3c(C)nnc3c3ccccc23)cc1S(=O)(=O)NC(C)c1ccccc1 (configuration not stated)	-	-	-	-	.	.	.	.
C#CCOCCOCCOCCNc1nc(N2CCN(C(=O)C(Cc3ccc(O)cc3)n3cc(C(N)CC(C)C)nn3)CC2)nc(N2CCN(C(=O)C(Cc3cc4ccccc4[nH]3)n3cc(C(N)C(C)CC)nn3)CC2)n1 (configuration not stated)	-	-	-	-	.	.	.	.
Clc1ccc(-c2csc(=Nc3cccnc3)n2CCCn2ccnc2)cc1Cl	-	30	-	-	-	-	-	35
COCCn1c(CN2CCc3ccccc3C2)nc2c1c(=O)n(C)c(=O)n2C	-	-	-	-	.	.	.	.
Cc1cc(C)c2c(SC(C)C)nc(N)nc2n1	-	-	-	-	.	.	.	.
Cc1ccc(OCCn2ccnc2)c([N+](=O)[O-])c1	-	-	-	-	.	.	.	.
